The list is not random: actives were taken first. Their share in the collection is about 4.1%.
MC4R ag barr: activates human MC4R beta-arrestin recruitment; P32245; U2OS MC4R beta-arrestin complementation, luminescence; percent of melanotan II response, DMSO zero; activation, % at 8.9 µM; actives 0.98% (n = 360,000); AID 540308;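 active means activation above a per-plate cutoff, the mean activation of sample wells on that plate plus 3 SD, cut at about 8% in these data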
MC4R antagonist: blocks human MC4R cAMP signaling | P32245 | inhibition, % at 6.5 µM | AID 540295 | MC4R-expressing cells, MTII-stimulated cAMP, LANCE TR-FRET | actives 0.48% (n = 360,000);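 active means inhibition above its plate's cutoff, the mean of tested wells on that plate plus 3 SD, cut at about 29% in these data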
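Material: U2OS-MC4R stable cell line | Reagent: Melanotan II challenge after compound preincubation | Doses: One concentration, 6.5 µM nominal | Incubation: 30-min compound preincubation, 1-h Melanotan II challenge, 1-h detection, room temperature | Signal: TR-FRET cAMP assay | Replicates: One well per compound, no replicates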
SMARCA2 act: increases SMARCA2 function in MMTV reporter cells | actives 1% (n = 370,000) | activation, % at 9.1 µM | MG213 cells, MMTV-luciferase reporter, dexamethasone, overnight; in the data active means activation above about 7.8%
ATG4B inhibitor: blocks human ATG4B protease cleavage of LC3 substrate; Q9Y4P1; ATG4B cleavage of LC3-PLA2, NBD-HPC fluorescence, 1 h; inhibition, % at 8.33 µM; actives 0.51% (n = 340,000); AID 504462; in the data active means inhibition above about 40%
Target sequence (Q9Y4P1 whole entry, looked up): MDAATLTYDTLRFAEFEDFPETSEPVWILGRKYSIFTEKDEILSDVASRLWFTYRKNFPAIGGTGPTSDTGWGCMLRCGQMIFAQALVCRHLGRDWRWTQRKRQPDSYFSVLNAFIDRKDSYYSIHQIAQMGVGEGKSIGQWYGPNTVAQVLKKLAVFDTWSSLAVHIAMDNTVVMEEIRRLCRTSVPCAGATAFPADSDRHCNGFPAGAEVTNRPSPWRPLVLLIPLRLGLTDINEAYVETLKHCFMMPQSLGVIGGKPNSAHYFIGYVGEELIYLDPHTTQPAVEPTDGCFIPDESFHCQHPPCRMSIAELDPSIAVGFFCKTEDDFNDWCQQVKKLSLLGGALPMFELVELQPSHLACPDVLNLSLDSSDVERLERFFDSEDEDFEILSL
MPTP inh: permeability transition pore inhibition; actives 1.4% (n = 360,000); inhibition, % at 10 µM; isolated mouse mitochondria, Ca2+ swelling absorbance, 30 min; AID 602449;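 active means inhibition of 50% or more, scaled per plate between neutral and stimulator controls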
PLA2 ctr: PLA2 (human) inhibition in ATG4B counter-screen; shares compounds with ATG4B inhibitor; purified PLA2, NBD-C6-HPC fluorescence, 45 min; inhibition, % at 8.33 µM; actives 66% (n = 1,600); AID 588402; in the data active means inhibition above about 50%
Target sequence (P04054 whole entry, looked up): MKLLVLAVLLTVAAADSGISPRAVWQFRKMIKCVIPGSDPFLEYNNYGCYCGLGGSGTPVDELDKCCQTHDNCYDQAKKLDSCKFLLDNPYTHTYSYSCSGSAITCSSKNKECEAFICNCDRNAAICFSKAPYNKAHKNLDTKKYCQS
A number is an active result.

How did Cc1cc(Br)c(OCc2ccc(C(=O)N/N=C3\CC4CC=CC34)cc2)c(Br)c1 (stereo not given) do in these assays?
MC4R ag barr: inactive; MC4R antagonist: inactive; SMARCA2 act: inactive; ATG4B inhibitor: 47.7; MPTP inh: inactive; PLA2 ctr: inactive

How did CCOc1ccc(N(CC(=O)Nc2c(C)n(C)n(-c3ccccc3)c2=O)S(=O)(=O)c2cccs2)cc1 do in these assays?
SMARCA2 act: inactive

Results for O=c1c2ccccc2n(Cc2ccco2)n1[C@@H](Cc1ccccc1)Cn1cc(-c2ccc(-c3ccccc3)cc2)nn1 ?
SMARCA2 act: inactive

Results for COc1cc([N+](=O)[O-])cc(/C=N/NC(=O)c2ccc(C)nc2)c1O ?
MC4R ag barr: inactive; MC4R antagonist: inactive; SMARCA2 act: inactive; ATG4B inhibitor: inactive; MPTP inh: inactive

How did CC(C)C(C)NC(=O)CSc1nnc(-c2c[nH]c3ccccc23)o1 (stereo not given) do in these assays?
MC4R ag barr: inactive; MC4R antagonist: inactive; SMARCA2 act: inactive; ATG4B inhibitor: inactive; MPTP inh: inactive

What do the screens show for `CC1CCCCC1NCC(=O)Nc1ccccc1-c1ccccc1` (stereo not given)?
MC4R ag barr: 9.5; MC4R antagonist: inactive; SMARCA2 act: inactive; ATG4B inhibitor: 48; MPTP inh: inactive; PLA2 ctr: 53

What do the screens show for `CCOC(=O)c1ccc(NC(=O)Cn2ncc(Cl)c(Cl)c2=O)cc1`?
MC4R ag barr: inactive; MC4R antagonist: inactive; SMARCA2 act: inactive; ATG4B inhibitor: inactive; MPTP inh: inactive

How did CCN(CC)c1nc(C)nc2c1sc(=S)n2C do in these assays?
MC4R ag barr: inactive; MC4R antagonist: inactive; SMARCA2 act: inactive; ATG4B inhibitor: inactive; MPTP inh: inactive

How did NC(=O)Cc1ccc(Nc2nnc(-c3ccccc3)c3ccccc23)cc1 do in these assays?
MC4R ag barr: inactive; MC4R antagonist: inactive; SMARCA2 act: inactive; ATG4B inhibitor: 82; MPTP inh: inactive; PLA2 ctr: 82

Results for Cc1ccc(-n2c(SCC(=O)c3ccc(F)cc3)nnc2-c2cccnc2)cc1 ?
SMARCA2 act: inactive

Results for Cc1cccc(OC[C@@H](O)CN2CCC(C(O)(c3ccccc3)c3ccccc3)CC2)c1 ?
SMARCA2 act: inactive

Results for Cc1c(Cl)cccc1NC(=S)NCCC(C)C ?
MC4R ag barr: inactive; MC4R antagonist: inactive; SMARCA2 act: inactive; ATG4B inhibitor: 64; MPTP inh: inactive; PLA2 ctr: 67

How did C/C(N)=C(/C#N)C(=O)CSc1nc2ccccc2c(=O)n1-c1ccc(C)c(Cl)c1 do in these assays?
MC4R ag barr: inactive; MC4R antagonist: inactive; SMARCA2 act: inactive; ATG4B inhibitor: 47; MPTP inh: inactive; PLA2 ctr: inactive

Results for CC(C)c1ccc(NC2CCCN(C(=O)c3cccs3)C2)cc1 (stereo not given) ?
MC4R ag barr: inactive; MC4R antagonist: inactive; SMARCA2 act: inactive; ATG4B inhibitor: 76; MPTP inh: inactive; PLA2 ctr: 73

How did S=C(NCc1ccco1)Nc1ccc(Cl)cc1 do in these assays?
MC4R ag barr: inactive; MC4R antagonist: inactive; SMARCA2 act: inactive; ATG4B inhibitor: inactive; MPTP inh: inactive

What do the screens show for `Cc1ccc(OCCNc2ccc(C(F)(F)F)cc2[N+](=O)[O-])cc1`?
MC4R ag barr: inactive; MC4R antagonist: inactive; SMARCA2 act: inactive; ATG4B inhibitor: inactive; MPTP inh: inactive

How did CCCCN1C[C@@H](COCc2ccccc2)Oc2cc(F)ccc2S1(=O)=O do in these assays?
SMARCA2 act: inactive

How did C[C@H]1CN(S(=O)(=O)C(C)(C)C)[C@@H](CCO)/C1=C\CCO do in these assays?
SMARCA2 act: inactive

What do the screens show for `COC(=O)C(Cc1ccc(O)cc1)NS(=O)(=O)Cc1ccccc1` (stereo not given)?
SMARCA2 act: inactive

Results for O=C(O)c1cccc(NC(=S)N/N=C/c2ccccc2OCc2cccc(Br)c2)c1 ?
MC4R ag barr: inactive; MC4R antagonist: inactive; SMARCA2 act: inactive; ATG4B inhibitor: 46.7; MPTP inh: inactive; PLA2 ctr: 54.0

What do the screens show for `COC(=O)C1=C(C)N(Cc2cccc(C(F)(F)F)c2)C(=NCc2cc(OC)c(OC)c(OC)c2)NC1c1ccccc1` (stereo not given)?
SMARCA2 act: inactive

Results for CCc1c(-c2ccc(Br)cc2)ncn1CCc1ccccc1OC ?
SMARCA2 act: inactive

What do the screens show for `NC(=O)C1CCN(C(=S)c2ccc(-c3ccc(Br)cc3)o2)CC1`?
MC4R ag barr: inactive; MC4R antagonist: inactive; SMARCA2 act: inactive; ATG4B inhibitor: 51; MPTP inh: inactive; PLA2 ctr: inactive

What do the screens show for `Oc1ccccc1-c1cc(-c2ccccc2Cl)[nH]n1`?
MC4R ag barr: inactive; MC4R antagonist: inactive; SMARCA2 act: inactive; ATG4B inhibitor: 56; MPTP inh: inactive; PLA2 ctr: 68

What do the screens show for `CC(C)c1ccc(C(=O)N2CCCCC2c2cc(C(=O)NCc3cccnc3)no2)cc1` (stereo not given)?
MC4R ag barr: inactive; MC4R antagonist: inactive; SMARCA2 act: inactive; MPTP inh: inactive

What do the screens show for `O=S1(=O)c2ccc(Br)cc2OC[C@@H](Cc2ccccc2)N1Cc1cn(Cc2ccc(Cl)cc2)nn1`?
SMARCA2 act: inactive

What do the screens show for `Cc1ccc(C(=O)N2CCC[C@@H]2C(=O)N2CCC[C@@H]2C(=O)NCc2ccccc2)cc1`?
SMARCA2 act: inactive

What do the screens show for `N#C/C(=C\c1ccc(-c2ccccc2[N+](=O)[O-])o1)C(=O)Nc1nc(-c2cccs2)cs1`?
MC4R ag barr: inactive; MC4R antagonist: inactive; SMARCA2 act: inactive; ATG4B inhibitor: 67; MPTP inh: inactive; PLA2 ctr: 76

What do the screens show for `CCCCOc1ccc(C(=S)N2CCC(C(N)=O)CC2)cc1`?
MC4R ag barr: inactive; MC4R antagonist: inactive; SMARCA2 act: inactive; ATG4B inhibitor: 82; MPTP inh: inactive; PLA2 ctr: 84

What do the screens show for `CCOC(=O)C1=C(c2ccccc2)NC(SCC(=O)Nc2cccc(C)c2)=C(C#N)C1c1ccco1` (stereo not given)?
MC4R ag barr: inactive; MC4R antagonist: inactive; SMARCA2 act: inactive; ATG4B inhibitor: 48; MPTP inh: inactive; PLA2 ctr: 55

Results for COC(=O)[C@]12C[C@H](CC(=O)NCCCN3CCCC3=O)C(=O)N(Cc3ccc4c(c3)OCO4)C1=C[C@H](C(C)(C)C)O[C@@H]2C ?
SMARCA2 act: inactive

What do the screens show for `COc1cccc(CNC(=S)Nc2cccc(Cl)c2C)c1`?
MC4R ag barr: inactive; MC4R antagonist: inactive; SMARCA2 act: inactive; ATG4B inhibitor: 54.1; MPTP inh: inactive; PLA2 ctr: 65.3

Results for O=C(c1ccc(Cn2c(=S)[nH]c3ccccc3c2=O)cc1)N1CCN(c2ccccn2)CC1 ?
MC4R ag barr: inactive; MC4R antagonist: inactive; SMARCA2 act: inactive; ATG4B inhibitor: 47; MPTP inh: inactive; PLA2 ctr: 66

Source: PubChem
